The source of these data is ChEMBL document CHEMBL1143619, “Synthesis and biological evaluation of aminopolyamines” (J Med Chem, 2005).

One may read the IC50 as the concentration needed to halve the response being measured. A high value points to weaker potency in that assay. One may read the Ki as the equilibrium dissociation constant of an inhibitor or competing ligand from its target. A lower Ki goes with tighter binding.

Test [1] deals with L1210. Briefly: Effect on Putrescine (PUT) levels after 48 hr treatment at 500 uM in L1210 cells. The class given is functional, Mus musculus.
The test system of test [2] is L1210. Nature of the test: Effect on spermidine (SPD) levels after 48 hr treatment at 500 uM in L1210 cells. In kind it is functional, Mus musculus.
For test [3], the system named is L1210. Nature of the test: Cellular concentration expressed in L1210 cells. The class given is functional, Mus musculus.
In test [4] the test system is L1210. Nature of the test: Effect on spermine (SPM) levels after 48 hr treatment at 500 uM in L1210 cells. The class given is functional, Mus musculus.
Test [5] relates to L1210. Nature of the test: Inhibitory activity against L1210 cell growth for 96h. Conditions: Mus musculus, L1210, 96 h. In kind it is functional, cell-based. The method in brief: (§1)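 Murine leukemia L1210 cells grown with nine extracellular drug concentrations (0, 0.03, 0.1, 0.3, 1.0, 3, 10, 30, 100 µM); IC50 estimated from growth curves at 48 or 96 h; mean of at least two experiments.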

Test [6] addresses T1, Ornithine decarboxylase (Mus musculus) (UniProt P00860).
T1 sequence (whole entry): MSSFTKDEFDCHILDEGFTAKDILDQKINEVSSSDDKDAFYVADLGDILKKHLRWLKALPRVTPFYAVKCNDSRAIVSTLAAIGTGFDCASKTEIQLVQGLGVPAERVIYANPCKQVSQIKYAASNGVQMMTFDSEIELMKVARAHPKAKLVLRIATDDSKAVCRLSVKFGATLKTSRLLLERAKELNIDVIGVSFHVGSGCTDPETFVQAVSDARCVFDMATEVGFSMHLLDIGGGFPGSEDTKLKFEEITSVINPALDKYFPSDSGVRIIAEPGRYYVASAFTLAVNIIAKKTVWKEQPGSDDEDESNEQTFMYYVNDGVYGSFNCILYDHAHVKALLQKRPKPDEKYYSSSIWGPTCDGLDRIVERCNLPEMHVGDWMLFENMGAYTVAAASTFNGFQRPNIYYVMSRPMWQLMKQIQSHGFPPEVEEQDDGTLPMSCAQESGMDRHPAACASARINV
Briefly: Effect on Ornithine Decarboxylase (ODC) activity in L1210 cells at 1 uM for 4 hr. In kind it is functional, cell-based.

For test [7], the target named is Spermidine/spermine N(1)-acetyltransferase (SAT) (Mus musculus) (UniProt Q6P8J2+P48026). Nature of the test: Effect on Spermidine/spermine N1-acetyl transferase (SSAT) activity in L1210 cells at 10 uM for 48h. In kind it is functional, cell-based.
Test [8] can be described thus: Effect on S-Adenosyl-methionine decarboxylase (AdoMetDC) activity in L1210 cells at 1 uM for 6 hr.
Test [9] concerns L1210. Nature of the test: Effect on spermine (SPM) levels after 48 hr treatment at 50 uM in L1210 cells. The class given is functional, Mus musculus.
The subject of test [10] is L1210. Nature of the test: Effect on Putrescine (PUT) levels after 48 h treatment at 50 uM in L1210 cells. The class given is functional, Mus musculus.
For test [11], the system named is L1210. Nature of the test: Effect on spermidine (SPD) levels after 48 hr treatment at 50 uM in L1210 cells. The class given is functional, Mus musculus.
The test system of test [12] is L1210. Nature of the test: Inhibitory activity against L1210 cell growth for 48 hr. In kind it is functional, cell-based. The following applies: Mus musculus, L1210, 48 h. A digest of the protocol:
as §1

For test [13], the system named is L1210. Nature of the test: Ability to inhibit [3H]SPD transport by L1210 cells. In kind it is functional, cell-based, Mus musculus. A digest of the protocol:
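Ki from analogue inhibition of [3H]spermidine transport into murine leukemia L1210 cells, analysed as substrate-competitive inhibition; mean of at least two or three experiments.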

Test [14] deals with L1210. Nature of the test: Effect on spermine (SPM) levels after 48 h treatment at 150 uM in L1210 cells. In kind it is functional, Mus musculus.
Test [15] concerns L1210. Nature of the test: Effect on Putrescine (PUT) levels after 48 hr treatment at 150 uM in L1210 cells. In kind it is functional, Mus musculus.
Test [16] deals with L1210. Nature of the test: Effect on spermidine (SPD) levels after 48 hr treatment at 150 uM in L1210 cells. The class given is functional, Mus musculus.

Some results are limits rather than exact numbers.

Sequence of Spermidine/spermine N(1)-acetyltransferase (SAT) (Mus musculus) (P48026 whole entry, looked up): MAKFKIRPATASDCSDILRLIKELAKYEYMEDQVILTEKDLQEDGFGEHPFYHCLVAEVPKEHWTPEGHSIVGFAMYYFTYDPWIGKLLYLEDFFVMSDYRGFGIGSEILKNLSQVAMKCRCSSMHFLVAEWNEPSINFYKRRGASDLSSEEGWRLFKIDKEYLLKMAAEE
Sequence of Spermidine/spermine N(1)-acetyltransferase (SAT) (Mus musculus) (Q6P8J2 whole entry, looked up): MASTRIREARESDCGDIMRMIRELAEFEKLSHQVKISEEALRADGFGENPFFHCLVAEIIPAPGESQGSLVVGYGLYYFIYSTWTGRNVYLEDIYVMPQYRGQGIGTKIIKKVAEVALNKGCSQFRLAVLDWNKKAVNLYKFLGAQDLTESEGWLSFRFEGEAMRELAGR

Consider `FC(F)(F)CNCCCNCCCCNCCCNCC(F)(F)F`, for which the Activity was determined as 87 in test [1]; 94 in test [2]; 116 in [4]; 100% in [6]; 97% in test [7]; 100% in [8]. Also, the Cellular concentration in test [3] is less than 0.02 nmol/10^6 cells. In [5], this compound had an IC50 greater than 100 µM.
On to `CCNCCCNCCC(N)CNCCCNCC` (stereo not drawn), for which, in test [3], the Cellular concentration amounted to 3.1 nmol/10^6 cells. The Activity in [9] was 32; in test [10], 26; in [11], 7; in [6], 16%; in test [7], 667%; in test [8] it was 58%. Also, the IC50 in test [12] stood at 8 µM; in test [5], 0.4 µM. For the same compound, affinity in test [13] was put at a Ki of 33.7 µM.
Regarding `CCNCCCNCCCCNCCCNCC` [BIS(ETHYL)SPERMINE], the Cellular concentration in [3] is 1.78 nmol/10^6 cells. The Activity came to 22 in test [14], 0 in test [15], 0 in test [16] and 28% in test [8].
